From ChEMBL document CHEMBL1955779, “Favourable involvement of α2A-adrenoreceptor antagonism in the I₂-imidazoline binding sites-mediated morphine analgesia enhancement” (Bioorg Med Chem, 2012)
Activity calls are given as the source filed them. The rule behind the calls is not given here.

Key:
[1] = biological target: T1, Alpha-2B adrenergic receptor (Homo sapiens) (UniProt P18089); test: Antagonist activity at human alpha2B adrenergic receptor expressed in CHO cells assessed as inhibition of clonidine-induced extracellular acidification after 30 mins by cytosensor microphysiometry; assay type: functional, cell-based
T1 sequence (whole entry): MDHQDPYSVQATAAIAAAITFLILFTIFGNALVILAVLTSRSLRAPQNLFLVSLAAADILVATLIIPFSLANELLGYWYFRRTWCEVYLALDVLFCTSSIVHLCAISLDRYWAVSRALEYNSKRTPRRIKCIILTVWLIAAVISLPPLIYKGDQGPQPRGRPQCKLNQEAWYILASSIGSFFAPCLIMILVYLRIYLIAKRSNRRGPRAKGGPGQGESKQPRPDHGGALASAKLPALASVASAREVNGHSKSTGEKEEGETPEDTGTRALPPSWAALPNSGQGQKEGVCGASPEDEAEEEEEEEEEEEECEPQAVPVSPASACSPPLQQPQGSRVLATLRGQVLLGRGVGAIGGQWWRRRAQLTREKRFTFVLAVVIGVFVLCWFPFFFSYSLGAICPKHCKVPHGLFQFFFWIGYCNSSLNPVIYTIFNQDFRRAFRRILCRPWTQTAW
Summary of the method: (§1)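 pKb from cytosensor microphysiometry on CHO cells each expressing one human α2 subtype (α2A, α2B or α2C). Antagonist shift of the clonidine agonist concentration-effect curve was measured. Means ± SEM of three to six separate experiments.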

[2] = biological target: T2, Alpha-2A adrenergic receptor (Homo sapiens) (UniProt P08913); test: Antagonist activity at human alpha2A adrenergic receptor expressed in CHO cells assessed as inhibition of clonidine-induced extracellular acidification after 30 mins by cytosensor microphysiometry; assay type: functional, cell-based; summary of the method: as §1
T2 sequence (whole entry): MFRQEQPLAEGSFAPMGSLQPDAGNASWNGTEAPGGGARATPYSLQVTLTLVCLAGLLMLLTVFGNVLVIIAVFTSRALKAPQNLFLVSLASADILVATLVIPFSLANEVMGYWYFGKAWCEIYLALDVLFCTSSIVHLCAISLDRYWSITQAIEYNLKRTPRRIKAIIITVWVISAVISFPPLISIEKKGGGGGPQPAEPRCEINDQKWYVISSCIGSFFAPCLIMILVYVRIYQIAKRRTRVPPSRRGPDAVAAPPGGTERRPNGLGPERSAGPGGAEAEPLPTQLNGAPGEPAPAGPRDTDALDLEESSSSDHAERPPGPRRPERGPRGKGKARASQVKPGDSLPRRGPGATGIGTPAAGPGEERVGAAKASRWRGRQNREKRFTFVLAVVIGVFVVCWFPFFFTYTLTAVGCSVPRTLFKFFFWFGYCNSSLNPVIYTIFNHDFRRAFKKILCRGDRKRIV

[3] = biological target: T3, Alpha-2C adrenergic receptor (Homo sapiens, UniProt P18825); test: Displacement of [3H]RX821002 from human Alpha-2C adrenergic receptor expressed in CHO cells after 30 mins by scintillation counting; assay type: cell-based
T3 sequence (P18825 whole entry): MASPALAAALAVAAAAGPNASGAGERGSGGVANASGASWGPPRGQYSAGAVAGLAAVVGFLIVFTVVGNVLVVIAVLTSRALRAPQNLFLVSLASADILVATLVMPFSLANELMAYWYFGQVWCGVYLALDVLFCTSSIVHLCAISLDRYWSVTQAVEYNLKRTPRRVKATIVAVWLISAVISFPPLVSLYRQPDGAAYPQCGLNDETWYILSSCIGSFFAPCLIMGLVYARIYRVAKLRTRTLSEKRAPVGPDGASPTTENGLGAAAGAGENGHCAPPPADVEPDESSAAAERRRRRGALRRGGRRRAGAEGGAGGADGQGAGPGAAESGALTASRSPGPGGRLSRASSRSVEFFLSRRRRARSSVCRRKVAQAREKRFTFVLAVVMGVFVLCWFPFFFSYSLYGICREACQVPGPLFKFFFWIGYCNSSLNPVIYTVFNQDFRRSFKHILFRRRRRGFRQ

[4] = biological target: T4, Alpha-2B adrenergic receptor (Homo sapiens, UniProt P18089); test: Displacement of [3H]RX821002 from human alpha2B adrenergic receptor expressed in CHO cells after 30 mins by scintillation counting; assay type: cell-based
T4 sequence (P18089 whole entry): T1 sequence (whole entry)

[5] = biological target: T5, Alpha-2C adrenergic receptor (Homo sapiens) (UniProt P18825); test: Antagonist activity at human Alpha-2C adrenergic receptor expressed in CHO cells assessed as inhibition of clonidine-induced extracellular acidification after 30 mins by cytosensor microphysiometry; assay type: functional, cell-based; summary of the method: as §1
T5 sequence (whole entry): T3 sequence (P18825 whole entry)

[6] = biological target: T6, Alpha-2A adrenergic receptor (Homo sapiens, UniProt P08913); test: Displacement of [3H]RX821002 from human alpha2A adrenergic receptor expressed in CHO cells after 30 mins by scintillation counting; assay type: cell-based
T6 sequence (P08913 whole entry): T2 sequence (whole entry)

[7] = Binding affinity to I2 imidazoline binding site
[8] = Selectivity ratio of I2 imidazoline binding site to alpha2 adrenergic receptor
[9] = Displacement of [3H]2-BFI from Sprague-Dawley rat I2 imidazoline binding site by liquid scintillation counting
Mus musculus [10] = test: Potentiation of morphine-induced analgesic activity in CD1 mouse assessed as latency in radiant heat-induced tail flick at 1.250 mg/kg, ip administered 15 mins prior to morphine measured up to 120 mins; assay type: functional, organism-based; set-up: dose 1.25 mg/kg
Summary of the method: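 Male CD-1 mice (25–35 g) were given ip pretreatment in distilled-water vehicle 15 min before morphine 5.0 mg/kg sc or saline. Radiant-heat IR tail-flick was applied to the lower third of the tail. Basal latency (2–3 s) was the mean of two trials 30 min apart. Readings at 30, 60, 90, 120 and 240 min post-morphine were expressed as %MPE. Means ± SEM, 8–10 mice.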

Mus musculus [11] = test: Analgesic activity in CD1 mouse assessed as latency in radiant heat-induced tail flick at 5 mg/kg, sc after 30 mins; assay type: functional, organism-based; set-up: dose 5 mg/kg
Summary of the method: (§2)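 Male CD-1 mice, 25–35 g. Radiant heat tail-flick: I.R. source aimed at lower third of tail; basal latency (2-3 s) is the mean of two trials 30 min apart. Test agent 1 or 2 mg/kg ip, or distilled water vehicle, given 15 min before morphine 5.0 mg/kg sc or saline. Readings at 30, 60, 90, 120 and 240 min after morphine, as %MPE; 8–10 mice, means ± SEM.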

Mus musculus [12] = test: Potentiation of morphine-induced analgesic activity in CD1 mouse assessed as latency in radiant heat-induced tail flick at 2 mg/kg, ip administered 15 mins prior to morphine measured up to 120 mins; assay type: functional, organism-based; set-up: dose 2 mg/kg; summary of the method: as §2
Mus musculus [13] = test: Potentiation of morphine-induced analgesic activity in CD1 mouse assessed as latency in radiant heat-induced tail flick at 1 mg/kg, ip administered 15 mins prior to morphine measured up to 120 mins; assay type: functional, organism-based; set-up: dose 1 mg/kg; summary of the method: as §2
Mus musculus [14] = test: Antinociceptive activity in CD1 mouse assessed as latency in radiant heat-induced tail flick at 1 mg/kg, ip from 30 to 240 mins; assay type: functional, organism-based; set-up: dose 1 mg/kg; summary of the method: as §2
Mus musculus [15] = test: Antinociceptive activity in CD1 mouse assessed as latency in radiant heat-induced tail flick at 2 mg/kg, ip from 30 to 240 mins; assay type: functional, organism-based; set-up: dose 2 mg/kg; summary of the method: as §2
Mus musculus [16] = test: Potentiation of morphine-induced analgesic activity in ip dosed CD1 mouse assessed as latency in radiant heat-induced tail flick administered 15 mins prior to morphine in the presence of 2 mg/kg, ip of idazoxan; assay type: functional; conditions: route intraperitoneal
Summary of the method: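 CD-1 mice, radiant heat tail-flick. […] Test agent given 15 min before morphine 5.0 mg/kg sc. Latency read after morphine.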

[17] = biological target: T7, Alpha-1A adrenergic receptor (Homo sapiens, UniProt P35348); test: Binding affinity to alpha1A adrenergic receptor
T7 sequence (P35348 whole entry): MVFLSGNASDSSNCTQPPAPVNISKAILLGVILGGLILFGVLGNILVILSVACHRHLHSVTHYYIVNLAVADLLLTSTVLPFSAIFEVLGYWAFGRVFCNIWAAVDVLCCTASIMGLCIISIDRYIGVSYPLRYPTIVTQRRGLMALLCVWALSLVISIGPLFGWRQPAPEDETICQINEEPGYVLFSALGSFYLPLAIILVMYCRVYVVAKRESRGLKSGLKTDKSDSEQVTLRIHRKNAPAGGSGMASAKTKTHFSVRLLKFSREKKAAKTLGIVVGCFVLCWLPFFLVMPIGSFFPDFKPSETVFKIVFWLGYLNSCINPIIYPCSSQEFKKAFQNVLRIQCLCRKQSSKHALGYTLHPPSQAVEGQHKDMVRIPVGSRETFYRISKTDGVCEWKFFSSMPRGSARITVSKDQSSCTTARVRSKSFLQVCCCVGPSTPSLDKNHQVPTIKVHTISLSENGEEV

[18] = biological target: T8, 5-hydroxytryptamine receptor 1A (Homo sapiens, UniProt P08908); test: Binding affinity to 5HT1A receptor
T8 sequence (P08908 whole entry): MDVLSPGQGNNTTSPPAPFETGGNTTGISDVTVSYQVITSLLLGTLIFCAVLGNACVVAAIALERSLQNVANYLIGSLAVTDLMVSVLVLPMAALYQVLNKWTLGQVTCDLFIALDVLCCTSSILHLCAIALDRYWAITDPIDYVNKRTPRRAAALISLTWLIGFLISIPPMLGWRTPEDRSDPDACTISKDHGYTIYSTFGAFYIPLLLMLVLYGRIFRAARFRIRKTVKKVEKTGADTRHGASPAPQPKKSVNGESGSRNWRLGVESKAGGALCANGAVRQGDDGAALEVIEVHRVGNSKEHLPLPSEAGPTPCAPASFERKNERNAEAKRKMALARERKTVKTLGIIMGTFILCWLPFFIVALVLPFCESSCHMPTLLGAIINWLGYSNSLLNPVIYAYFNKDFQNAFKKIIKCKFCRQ

| Structure (SMILES) | pKb [1] | pKb [2] | Ki [3] | Ki [4] | pKb [5] | Ki [6] | further results |
| --- | --- | --- | --- | --- | --- | --- | --- |
| c1ccc([C@@H]2CO[C@H](C3=NCCN3)CO2)cc1 (relative stereo) | 5.5 | < 5 | > 10 µM | > 10 µM | < 5 | > 10 µM | – |
| c1ccc([C@H]2COC[C@@H](C3=NCCN3)O2)cc1 (relative stereo) | 5.18 | < 5 | > 10 µM | > 10 µM | < 5 | 5.37 µM | – |
| c1ccc(CCC2=NCCN2)cc1 [PHENYZOLINE] | – | – | – | – | – | – | pKi [7]: 8.6; Selectivity ratio [8]: 794 |
| c1ccc([C@H]2CO[C@H](C3=NCCN3)CO2)cc1 | < 5 | < 5 | > 10 µM | > 10 µM | < 5 | 7.94 µM | pKi [9]: 5.48 |
| c1ccc([C@@H]2COC[C@@H](C3=NCCN3)O2)cc1 (relative stereo) | < 5 | < 5 | > 10 µM | > 10 µM | < 5 | 6.31 µM | – |
| COC(=O)[C@@H]1[C@H]2C[C@H]3c4[nH]c5ccccc5c4CCN3C[C@@H]2CC[C@@H]1O | – | – | – | – | – | – | Activity (Mus musculus [10]): inactive |
| c1ccc(C2(c3ccccc3)COCC(C3=NCCN3)O2)cc1 (configuration not stated) | < 5 | 5.37 | 6.17 µM | 4.47 µM | < 5 | 3.8 µM | – |
| CN1CC[C@]23c4c5ccc(O)c4O[C@H]2[C@@H](O)C=C[C@H]3[C@H]1C5 | – | – | – | – | – | – | Activity (Mus musculus [11]): Active |
| c1ccc2c(c1)OCC(C1=NCCN1)O2 (configuration not stated) [IDAZOXAN] | 7.16 | 7.73 | – | – | 7.92 | – | Activity (Mus musculus [12]): inactive; pKi [7]: 8.37 |
| c1ccc([C@@H]2CO[C@@H](C3=NCCN3)CO2)cc1 | < 5 | 6.4 | > 10 µM | > 10 µM | < 5 | 0.398 µM | pKi [9]: 6.52 |
| c1ccc(C2COC(C3=NCCN3)CO2)cc1 (racemic) | < 5 | 6.4 | > 10 µM | > 10 µM | < 5 | 0.501 µM | Activity (Mus musculus [13]): Active; Activity (Mus musculus [14]): inactive; Activity (Mus musculus [15]): inactive; Activity (Mus musculus [12]): Active; Activity (Mus musculus [16]): -24%; pKi [9]: 6.35; Ki [17]: > 10 µM; Ki [18]: > 10 µM |
| c1ccc(C2(c3ccccc3)COC(C3=NCCN3)CO2)cc1 (configuration not stated) | < 5 | < 5 | 7.41 µM | 2.82 µM | < 5 | > 10 µM | – |
